From ChEMBL document CHEMBL5034016 (J Med Chem, 2021) come the findings set out here.

Data set [1] concerns Human immunodeficiency virus 1. Briefly: Anti-HIV activity against HIV-1 Ba-L infected in PHA-stimulated PBMC expressing CCR5 assessed as inhibition of virus-indued cytopathogenic effect measured after 10 days by ELISA. It counts as functional, organism-based. As to conditions: Human immunodeficiency virus 1, Ba-L, 240 h. For orientation: Damage to the host cells serves as the signal in cytopathic effect assays.

Data set [2] deals with Human immunodeficiency virus 1. Put plainly: Anti-HIV activity against HIV-1 NL4.3 infected in PHA-stimulated human PBMC expressing CXCR-4 assessed as inhibition of virus-indued cytopathogenic effect measured after 10 days by ELISA. It counts as functional, organism-based. As to conditions: Human immunodeficiency virus 1, NL4.3, PBMC, 240 h.
A short description of data set [3]: Cytotoxicity against human RD cells assessed as reduction in cell viability measured after 3 days by MTS/PMS assay. The data set is classed as cell-based. As to conditions: time 3 day. The procedure, abridged:
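Uninfected RD cells were treated with serial compound dilutions in the same 3-day setup as the antiviral assay. […] Multiple dose–response curves (>2) from >1 independent experiments.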

Data set [4] concerns Human immunodeficiency virus 2. Briefly: Anti-HIV activity against HIV-2 ROD infected in human MT4 cells assessed as reduction in virus-indued cytopathic effect preincubated with cells for 30 mins followed by viral infection and measured after 5 days by MTS assay. It counts as functional, organism-based. As to conditions: Human immunodeficiency virus 2, ROD. In short, it runs like this:
(§1)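 MT-4 cells (1×10^6 cells/mL) were preincubated with compound for 30 min at 37 °C, then infected with cell-line-adapted NL4.3 or ROD dosed by TCID50 of the stock. After 5 days, CPE was scored microscopically and EC50 calculated from MTS/PES reduction (A490). Mean ± SD of at least three independent experiments.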

For another data set, the system named is Enterovirus A71. Briefly: Antiviral activity against Enterovirus A71 BrCr infected in human RD cells assessed as reduction in virus-induced cytopathic effect incubated for 3 days by MTS/PMS assay. The data set is classed as functional, organism-based. As to conditions: Enterovirus A, 72 h.
Data set [5] can be described thus: Selectivity index, ratio of CC50 for human RD cells to EC50 for antiviral activity against Enterovirus A71 infected in human RD cells. It counts as toxicity, cell-based. As to conditions: read-out: Ratio CC50/EC50.
Data set [6] can be described thus: Cytotoxicity against human MT4 cells assessed as reduction in cell viability measured after 5 days by MTS/PES assay. It counts as cell-based. As to conditions: time 5 day. The procedure, abridged:
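Uninfected MT-4 cells were exposed to compound for 5 days. Viability was read by MTS/PES (A490, formazan proportional to living cells). […] Mean ± SD of at least three independent experiments.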

In data set [7] the test system is Human immunodeficiency virus 1. Put plainly: Anti-HIV activity against HIV-1 NL4.3 infected in human MT4 cells assessed as reduction in virus-indued cytopathic effect preincubated with cells for 30 mins followed by viral infection and measured after 5 days by MTS assay. It counts as functional, organism-based. As to conditions: Human immunodeficiency virus 1, NL4.3, MT4. The procedure, abridged:
as §1

Data set [8] has as its system Enterovirus. Put plainly: Antiviral activity against Enterovirus A71 harbouring VP1 P246S mutant infected in human RD cells assessed as reduction in virus induced cytopathic effect incubated for 3 days by MTS/PMS assay. It counts as functional, organism-based.
In data set [9] the test system is Enterovirus. Briefly: Antiviral activity against Enterovirus A71 harbouring VP1 S184T/P246S double mutant infected in human RD cells assessed as reduction in virus induced cytopathic effect incubated for 3 days by MTS/PMS assay. The data set is classed as functional, organism-based.
In data set [10] the test system is Enterovirus. Briefly: Antiviral activity against Enterovirus A71 harbouring VP1 S184T mutant infected in human RD cells assessed as reduction in virus induced cytopathic effect incubated for 3 days by MTS/PMS assay. It counts as functional, organism-based.
A short description of data set [11]: Inhibition of mouse mAb clone 9305 binding to HIV1 gp120 expressed in human MT4 cells by flow cytometry analysis. It counts as cell-based, Human immunodeficiency virus 1. (In general: A flow cytometer gives signals particle by particle.)
Data set [12] is described as follows: Inhibition of human mAb clone 2G12 binding to HIV1 gp120 expressed in human MT4 cells by flow cytometry analysis. It counts as cell-based, Human immunodeficiency virus 1.
The nature of data set [13]: Inhibition of human mAb clone 447-52D binding to HIV1 gp120 expressed in human MT4 cells by flow cytometry analysis. It counts as cell-based, Human immunodeficiency virus 1.
The nature of data set [14]: Inhibition of mouse mAb clone 9284 binding to HIV1 gp120 expressed in human MT4 cells by flow cytometry analysis. It counts as cell-based, Human immunodeficiency virus 1.
Data set [15] has as its system Human immunodeficiency virus 1. Put plainly: Inhibition of HIV-1 gp120 interaction with human CD4 assessed as inhibition of viral entry at 156 to […] by SPR analysis. As to conditions: dose lower […], dose upper […]. For orientation: SPR reads the build-up and loss of mass on a sensor chip optically.

With `Cc1nnc(C(C)C)n1[C@H]1C[C@H]2CC[C@@H](C1)N2CC[C@H](NC(=O)C1CCC(F)(F)CC1)c1ccccc1` [MARAVIROC], the EC50 in [1] is 4.48 nM; in [2], > 1000 nM.
Take `O=C(CCC(CCC(=O)NC(Cc1c[nH]c2c(-c3ccc(C(=O)O)cc3)cccc12)C(=O)O)(CCC(=O)NC(Cc1c[nH]c2c(-c3ccc(C(=O)O)cc3)cccc12)C(=O)O)[N+](=O)[O-])NC(Cc1c[nH]c2c(-c3ccc(C(=O)O)cc3)cccc12)C(=O)O` (configuration not stated): the half-maximal cytotoxic concentration (CC50) at 72 h in data set [3] was > 61 µM. Further, the EC50 is 49.7 µM in data set [4], 61600 nM in the data set on Enterovirus A71 and 12 µM in [7]. Further, the selectivity ratio in data set [5] is 1. In addition, the CC50 at 120 h in data set [6] was > 100 µM.
With `O=C(CCC(CCC(=O)N[C@H](Cc1c[nH]c2ccccc12)C(=O)O)(CCC(=O)N[C@H](Cc1c[nH]c2ccccc12)C(=O)O)NC(=O)CCOCC(COCCC(=O)NC(CCC(=O)N[C@H](Cc1c[nH]c2ccccc12)C(=O)O)(CCC(=O)N[C@H](Cc1c[nH]c2ccccc12)C(=O)O)CCC(=O)N[C@H](Cc1c[nH]c2ccccc12)C(=O)O)(COCCC(=O)NC(CCC(=O)N[C@H](Cc1c[nH]c2ccccc12)C(=O)O)(CCC(=O)N[C@H](Cc1c[nH]c2ccccc12)C(=O)O)CCC(=O)N[C@H](Cc1c[nH]c2ccccc12)C(=O)O)COCCC(=O)NC(CCC(=O)N[C@H](Cc1c[nH]c2ccccc12)C(=O)O)(CCC(=O)N[C@H](Cc1c[nH]c2ccccc12)C(=O)O)CCC(=O)N[C@H](Cc1c[nH]c2ccccc12)C(=O)O)N[C@H](Cc1c[nH]c2ccccc12)C(=O)O`, the EC50 with Enterovirus [8] came out at 4.7 µM; in the data set on Enterovirus [9] it was 8.9 µM; in the data set on Enterovirus A71, 300 nM; with Enterovirus [10], 2000 nM. Further, in data set [3], the CC50 at 72 h stood at 24.9 µM.
For the compound `O=C(CCC(CCC(=O)NC(Cc1c[nH]c2c(-c3cc(C(=O)O)cc(C(=O)O)c3)cccc12)C(=O)O)(CCC(=O)NC(Cc1c[nH]c2c(-c3cc(C(=O)O)cc(C(=O)O)c3)cccc12)C(=O)O)[N+](=O)[O-])NC(Cc1c[nH]c2c(-c3cc(C(=O)O)cc(C(=O)O)c3)cccc12)C(=O)O` (configuration not stated), the selectivity ratio in [5] is 63.
Same read-out and setting: then `O=C(CCC(CCC(=O)NC(Cc1c(-c2cc(C(=O)O)cc(C(=O)O)c2)[nH]c2ccccc12)C(=O)O)(CCC(=O)NC(Cc1c(-c2cc(C(=O)O)cc(C(=O)O)c2)[nH]c2ccccc12)C(=O)O)[N+](=O)[O-])NC(Cc1c(-c2cc(C(=O)O)cc(C(=O)O)c2)[nH]c2ccccc12)C(=O)O` (configuration not stated), with 203; and `O=C(CCC(CCC(=O)NC(Cc1c[nH]c2c(-c3cccc(C(=O)O)c3)cccc12)C(=O)O)(CCC(=O)NC(Cc1c[nH]c2c(-c3cccc(C(=O)O)c3)cccc12)C(=O)O)[N+](=O)[O-])NC(Cc1c[nH]c2c(-c3cccc(C(=O)O)c3)cccc12)C(=O)O` (configuration not stated), with 1.
In the case of `O=C(CCOCC(COCCC(=O)NC(Cc1c[nH]c2c(-c3cccc(C(=O)O)c3)cccc12)C(=O)O)(COCCC(=O)NC(Cc1c[nH]c2c(-c3cccc(C(=O)O)c3)cccc12)C(=O)O)COCCC(=O)NC(Cc1c[nH]c2c(-c3cccc(C(=O)O)c3)cccc12)C(=O)O)NC(Cc1c[nH]c2c(-c3cccc(C(=O)O)c3)cccc12)C(=O)O` (configuration not stated), the selectivity ratio in data set [5] worked out at 20.
Take `O=C(CCC(CCC(=O)NC(Cc1c(-c2cc(C(=O)O)cc(C(=O)O)c2)[nH]c2c(-c3cc(C(=O)O)cc(C(=O)O)c3)cccc12)C(=O)O)(CCC(=O)NC(Cc1c(-c2cc(C(=O)O)cc(C(=O)O)c2)[nH]c2c(-c3cc(C(=O)O)cc(C(=O)O)c3)cccc12)C(=O)O)[N+](=O)[O-])NC(Cc1c(-c2cc(C(=O)O)cc(C(=O)O)c2)[nH]c2c(-c3cc(C(=O)O)cc(C(=O)O)c3)cccc12)C(=O)O` (configuration not stated): the cytotoxic concentration (CC50) at 72 h in data set [3] was > 100 µM. The results for the EC50 (in data set [4]; in the data set on Enterovirus A71; in data set [7]) were 0.07 µM, 200 nM and 0.04 µM, respectively. Moreover, the selectivity ratio in data set [5] was found to be 526. The 50% cytotoxic concentration (CC50) at 120 h in [6] is > 100 µM.
Take `O=C(CCOCC(COCCC(=O)NC(Cc1c[nH]c2c(-c3ccc(C(=O)O)cc3)cccc12)C(=O)O)(COCCC(=O)NC(Cc1c[nH]c2c(-c3ccc(C(=O)O)cc3)cccc12)C(=O)O)COCCC(=O)NC(Cc1c[nH]c2c(-c3ccc(C(=O)O)cc3)cccc12)C(=O)O)NC(Cc1c[nH]c2c(-c3ccc(C(=O)O)cc3)cccc12)C(=O)O` (configuration not stated): the selectivity ratio in data set [5] worked out at 60.
On the same count and under the same terms, then `O=C(CCOCC(COCCC(=O)NC(Cc1c[nH]c2c(-c3cc(C(=O)O)cc(C(=O)O)c3)cccc12)C(=O)O)(COCCC(=O)NC(Cc1c[nH]c2c(-c3cc(C(=O)O)cc(C(=O)O)c3)cccc12)C(=O)O)COCCC(=O)NC(Cc1c[nH]c2c(-c3cc(C(=O)O)cc(C(=O)O)c3)cccc12)C(=O)O)NC(Cc1c[nH]c2c(-c3cc(C(=O)O)cc(C(=O)O)c3)cccc12)C(=O)O` (configuration not stated), with 157.
The same measure, in the same setting: then `CCOC(=O)c1ccc(OCCC2CCN(c3ccc(C)nn3)CC2)cc1` [PIRODAVIR], with 333; and `O=C(CCOCC(COCCC(=O)NC(Cc1c(-c2ccc(C(=O)O)cc2)[nH]c2c(-c3ccc(C(=O)O)cc3)cccc12)C(=O)O)(COCCC(=O)NC(Cc1c(-c2ccc(C(=O)O)cc2)[nH]c2c(-c3ccc(C(=O)O)cc3)cccc12)C(=O)O)COCCC(=O)NC(Cc1c(-c2ccc(C(=O)O)cc2)[nH]c2c(-c3ccc(C(=O)O)cc3)cccc12)C(=O)O)NC(Cc1c(-c2ccc(C(=O)O)cc2)[nH]c2c(-c3ccc(C(=O)O)cc3)cccc12)C(=O)O` (configuration not stated), with 667.
With `O=C(CCOCC(COCCC(=O)NC(Cc1c(-c2cc(C(=O)O)cc(C(=O)O)c2)[nH]c2ccccc12)C(=O)O)(COCCC(=O)NC(Cc1c(-c2cc(C(=O)O)cc(C(=O)O)c2)[nH]c2ccccc12)C(=O)O)COCCC(=O)NC(Cc1c(-c2cc(C(=O)O)cc(C(=O)O)c2)[nH]c2ccccc12)C(=O)O)NC(Cc1c(-c2cc(C(=O)O)cc(C(=O)O)c2)[nH]c2ccccc12)C(=O)O` (configuration not stated), the IC50 in [11], in data set [12], in data set [13] and in data set [14] was > 100 µM each time. Besides, in data set [15], the inhibition is 50%.

As a reminder, the EC50 is the concentration at which the effect is half-maximal. As usually defined, the CC50 is the concentration giving 50% cytotoxicity. A word on the IC50: it is the concentration that inhibits the measured activity by half. By inhibition is commonly meant the change of the read-out against control, counted positive when it falls.
